# According to ChEMBL document CHEMBL5154683, “A 5-FU Precursor Designed to Evade Anabolic and Catabolic Drug Pathways and Activated by Pd Chemistry In Vitro and In Vivo” (J Med Chem, 2022):
# Active and inactive are the calls of the source. The rule behind the calls is not given here.
# How the values were obtained:
# [1] = AUC (0 to t) in male Wistar Han rat at 10 mg/kg, po administered as single dose measured upto 24 hrs; assay type: ADME, organism-based; set-up: time < 24 hrs, dose 10 mg/kg, route po; details: in vivo
# Method in brief: (§1)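 Male jugular-vein-cannulated Wistar Han rats, 263–319 g, single dose. IV: 1 mg/kg as 2 mL/kg of 0.5 mg/mL in 5% DMSO/95% HPCD (20% w/v), not fasted. PO: 10 mg/kg as 5 mL/kg of 2 mg/mL suspension in 5% DMSO/95% tween 80/HPCD vehicle, fasted overnight. Serial cannula blood sampling 0.083/0.25–24 h (n = 3/route); parent quantified by QToF against calibration curve.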
# [2] = AUC (0 to t) in female Wistar Han rat at 1000 mg/kg, po administered as single dose measured upto 24 hrs; assay type: ADME, organism-based; set-up: dose 1000 mg/kg, time < 24 hrs, route po; details: in vivo
# Method in brief: (§2)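 Single oral dose 1000 mg/kg in male and female rats, dosing volume 10 mL/kg (n = 6); animals observed 14 days with clinical checks, functional/neurobehavioral tests and body weight, necropsy on d15; exposure parameters from the toxicokinetic arm of this study.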
# [3] = Metabolic stability in human hepatocytes assessed as intrinsic clearance at 1 uM measured per 10^6 cells by LC-MS/MS analysis; assay type: ADME, cell-based, Hepatocyte; details: read-out: CLH
# Method in brief: (§3)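 Suspended hepatocytes (0.5 × 10⁶ cells/mL) in Williams E medium with 2 mM L-glutamine and 25 mM HEPES at 37 °C, compound added with 0.25% v/v DMSO after preincubation; aliquots quenched into methanol with internal standard at time points, centrifuged, supernatant analyzed by LC-MS/MS; two control compounds included.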
# [4] = AUC (0 to infinity) in male Wistar Han rat at 10 mg/kg, po administered as single dose measured upto 24 hrs; assay type: ADME, organism-based; set-up: time < 24 hrs, dose 10 mg/kg, route po; details: in vivo; method in brief: as §1
# [5] = Toxicity in female Wistar Han rat assessed as change in body weight at 1000 mg/kg, po administered as single dose measured over 14 days; assay type: organism-based; details: in vivo, 336 h, time > 14 day
# Method in brief: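 Single oral dose of 1000 mg/kg at 10 mL/kg to male and female rats (n = 6), then 14 d observation. Morbidity and mortality checked twice daily. Clinical signs recorded predose, twice on dosing day, then daily. FOB on d1, d7 or d14. Body weight on d1, 2, 5, 8, 11 and 14. Gross necropsy on d15.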
# [6] = Cmax in male Wistar Han rat at 1000 mg/kg, po administered as single dose measured upto 24 hrs; assay type: ADME, organism-based; set-up: time < 24 hrs, dose 1000 mg/kg, route po; details: in vivo; method in brief: as §2
# [7] = Metabolic stability in rat hepatocytes assessed as intrinsic clearance at 1 uM measured per 10^6 cells by LC-MS/MS analysis; assay type: ADME, cell-based, Hepatocyte; details: read-out: CLH; method in brief: as §3
# [8] = system: BXPC-3; experiment: Antiproliferative activity against human BxPC-3 cells assessed as increase in cytotoxicity at 1 uM incubated for 5 days in presence of Pd-resin by PrestoBlue dye based assay; assay type: functional, cell-based; details: time 5.0 day
# Method in brief: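 BxPC-3 (RPMI, 10% FBS, 2 mM glutamine) at 2500 cells/well, 48 h attachment, then fresh medium with 1 μM drug/prodrug ± 1 mg/mL Pd resins, 0.1% v/v DMSO, 5 d at 37 °C. Viability by PrestoBlue (10% v/v, 1 h, ex 540/em 590 nm), normalized to DMSO-treated cells; n = 3.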
# [9] = Plasma protein binding in human at 5 uM; assay type: ADME, cell-free; details: read-out: PPB (converted)
# Method in brief: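 Binding of compound at 5 μM measured in rat and human plasma, with compound recovery determined; n = 3.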
# [10] = AUC (0 to t) in male Wistar Han rat at 1 mg/kg, iv administered as single dose measured upto 24 hrs; assay type: ADME, organism-based; set-up: dose 1 mg/kg, time < 24 hrs, route iv; details: in vivo; method in brief: as §1
# [11] = Toxicity in female Wistar Han rat assessed as abnormal morphological changes in organs at 1000 mg/kg, po administered as single dose measured after 15 days; assay type: organism-based; details: in vivo, 360 h, time 15 day
# Method in brief: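 Single oral dose of 1000 mg/kg in 10 mL/kg to male and female rats (n = 6), then 14 days of observation. Mortality and morbidity checked twice daily, with clinical observations and functional/neurobehavioral tests. Body weight recorded d1, d2, d5, d8, d11 and d14. Gross necropsy on d15.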
# [12] = Metabolic stability in rat hepatocytes assessed as intrinsic clearance at 3 uM measured per 10^6 cells by LC-MS/MS analysis; assay type: ADME, cell-based, Hepatocyte; details: read-out: CLH; method in brief: as §3
# [13] = Apparent permeability across basolateral to apical side in human Caco-2 cells assessed as drug recovery at 10 uM measured after 120 mins by LC-MS/MS analysis; assay type: ADME, cell-based; details: read-out: Drug recovery
# Method in brief: (§4)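 Caco-2 cells (P40-60) seeded at 1 × 10⁵ cells/cm² on Transwells, used on day 20; rinsed and equilibrated 40 min in HBSS pH 7.4. Compound at 10 μM in HBSS, 1% v/v DMSO, added apically (A–B) or basolaterally (B–A); 120 min at 37 °C, 5% CO₂. Lucifer yellow monitored monolayer integrity; LC-MS/MS with eight-point calibration; recovery from C₀ and both compartments.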
# [14] = Prodrug conversion in rat liver S9 fraction assessed as DH5FU metabolite formation at 1.6 mM incubated for 1 hr in presence of NADPH by 19F-NMR based analysis; assay type: ADME, subcellular; details: s9, 1 h, 1600 µM
# Method in brief: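 Compound added as 150 mM stock in DMSO-d₆, preincubated 5 min at 37 °C with enzyme mixture, then NADPH added (1 mM) and incubated 1 h at 37 °C, 600 rpm; controls without NADPH and without enzymes. Stopped with EtOAc, dried under N₂, redissolved in DMSO-d₆, DH5FU detected by ¹⁹F NMR vs authentic sample.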
# [15] = Mean residence time in male Wistar Han rat at 1000 mg/kg, po administered as single dose measured upto 24 hrs; assay type: ADME, organism-based; details: in vivo; method in brief: as §2
# [16] = Apparent permeability across basolateral to apical side in human Caco-2 cells at 10 uM measured after 120 mins by LC-MS/MS analysis; assay type: ADME, cell-based; method in brief: as §4
# [17] = Stability in Sprague-Dawley rat hepatocytes assessed as parent compound remaining at 10 uM measured after 60 mins by UPLC analysis; assay type: ADME, cell-based, Hepatocyte; details: read-out: Stability
# Method in brief: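 Cryopreserved male Sprague–Dawley rat or male human hepatocytes (0.5 × 10⁶ cells/mL) in Leibovitz buffer with 10 μM compound, 37 °C, shaken 700 rpm, 60 min. Samples at 0 and 60 min quenched 1:1 with ice-cold acetonitrile; supernatant analyzed by UPLC–QToF MS (positive ion). Hepatocyte-only and buffer-only negatives; verapamil and 7-hydroxycoumarin as viability controls.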
# [18] = Tmax in male Wistar Han rat at 1000 mg/kg, po administered as single dose measured upto 24 hrs; assay type: ADME, organism-based; details: in vivo; method in brief: as §2
# [19] = Volume of distribution at steady state in male Wistar Han rat at 1 mg/kg, iv administered as single dose measured upto 24 hrs; assay type: ADME, organism-based; details: in vivo, read-out: Vdss
# Method in brief: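 Male jugular-vein-cannulated Wistar Han rats (n = 3, 263–319 g, not fasted) given 1 mg/kg IV as 2 mL/kg of 0.5 mg/mL solution in 5% DMSO/95% HPCD (20% w/v). Serial blood via cannula from 0.083 to 24 h, mixed with heparinized water and stored at –20 °C. Parent quantified by QToF against a calibration curve.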
smiles,measurement,setting,value
C#CCOc1ncc(F)c(OCC#C)n1,AUC(0-t) at 24 h,[1],6.08 µg·h/mL
same,AUC(0-t) at 24 h,[2],1210 µg·h/mL
same,hepatocyte CLint at 1 µM,[3],4.51 µL/min/1e6 cells
same,AUC(0-inf),[4],6.19 µg·h/mL
same,Activity,[5],Non-Toxic
same,Cmax,[6],84.7 µg/mL
same,hepatocyte CLint at 1 µM,[7],15.3 µL/min/1e6 cells
same,Activity,[8],Active
same,fraction unbound at 5 µM,[9],0.142
same,AUC(0-t) at 24 h,[10],0.324 µg·h/mL
same,Activity,[11],Non-Toxic
same,hepatocyte CLint at 3 µM,[12],3.31 µL/min/1e6 cells
same,"recovery at 2 h, 10 µM",[13],73.9%
same,Drug metabolism,[14],Metabolite_Notdetected
same,MRT,[15],9.7 h
same,"Papp B→A at 2 h, 10 µM",[16],38.8 ×10⁻⁶ cm/s
same,"remaining at 1 h, 10 µM",[17],95%
same,Tmax,[18],1 h
same,Vd,[19],1.76 L/kg
